From PubChem BioAssay
Most compounds without a hit are left out; they make up all but 3.5% or so of the library.
MrgX1 agonist – activates human MrgX1 receptor signaling; Q96LB2; MrgX1-HEK293 cells, Fluo-4 calcium fluorescence, agonist mode; stronger effect = higher value; B-score at 10 µM; 310,000 tested, 0.44% active; AID 588627;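 active means calcium response B-score plate-corrected fluorescence ratio at least 3 library SD, with starting fluorescence B-score inside 5 SD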
Target sequence (Q96LB2 whole entry, looked up): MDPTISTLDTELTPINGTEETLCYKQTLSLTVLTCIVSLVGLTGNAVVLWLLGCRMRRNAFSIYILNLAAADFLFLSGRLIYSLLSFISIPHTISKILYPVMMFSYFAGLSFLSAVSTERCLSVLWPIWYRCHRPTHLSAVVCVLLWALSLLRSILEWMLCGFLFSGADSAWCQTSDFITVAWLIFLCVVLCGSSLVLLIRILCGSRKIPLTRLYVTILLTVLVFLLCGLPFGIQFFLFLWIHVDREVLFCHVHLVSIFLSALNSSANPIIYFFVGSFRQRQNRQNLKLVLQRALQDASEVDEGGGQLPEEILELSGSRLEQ
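System – MrgX1-expressing HEK293 cells · Incubation – cells plated overnight, dye loaded 0.5 h 37 °C, 0.5 h room temperature · Technique – kinetic Fluo-4 NW fluorescence of intracellular calcium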
RGS4 pot – RGS4 potentiation or activation; AID 463111; 310,000 tested, 0.92% active; B-score at 10 µM; HEK293 M3R/inducible RGS4, carbachol calcium flux Fluo4; stronger effect = lower value;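 active means B-score of the integrated calcium signal more than 4 SD below the library mean, with starting fluorescence not abnormally high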;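 further: negative B-score means reduced calcium response which marks RGS4 activation or potentiation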
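Detection: kinetic calcium fluorescence imaging with Fluo4-AM dye, 2 µM / Material: HEK293 cells with stable M3R and inducible RGS4 / Schedule: recording 10 s baseline at 1 Hz, 100 s post-agonist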
RGS4 block – inhibitors of human RGS4 | HEK293 M3R/RGS4 inducible, Fluo-4 calcium flux; stronger effect = higher value; triggered by carbachol at its EC20 | 310,000 tested, 0.45% active | B-score at 10 µM;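 active means B-score, a plate-corrected calcium signal, over three deviations above library mean, with baseline fluorescence within five deviations of library mean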;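 further: RGS4 expression induced by doxycycline in cells with stable M3 receptor; B-score is computed from the integrated fluorescence ratio over baseline after carbachol; higher B-score means a larger calcium signal and so more RGS4 inhibition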
Target sequence (P49798 whole entry, looked up): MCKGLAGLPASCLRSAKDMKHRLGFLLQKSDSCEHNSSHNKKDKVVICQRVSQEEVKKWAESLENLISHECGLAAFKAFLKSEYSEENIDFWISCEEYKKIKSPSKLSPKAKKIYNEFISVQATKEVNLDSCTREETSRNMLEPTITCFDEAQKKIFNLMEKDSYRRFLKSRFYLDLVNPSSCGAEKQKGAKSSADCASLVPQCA
MrgX1 allo act – allosterically activates human MrgX1 receptor signaling; Q96LB2; MrgX1-HEK293, Fluo-4 calcium flux, FDSS; stronger effect = higher value; B-score at 10 µM; 310,000 tested, 0.63% active; AID 588675;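 active means plate-corrected calcium response at least 3 library SD above typical, normal starting fluorescence, not activating the receptor alone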;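 further: compound read alongside a low EC10 to EC30 dose of BAM8-22 agonist; peak minus trough fluorescence over baseline measured at the second addition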
MrgX1 antag – human MrgX1 receptor antagonism, primary screen; B-score at 10 µM; Q96LB2; 310,000 tested, 1.3% active; MRGX1-HEK293 calcium flux, Fluo-4, BAM8-22 antagonism; stronger effect = lower value;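 active means calcium-response B-score plate-corrected more than 3 library SD below zero, starting fluorescence within 5 deviations, no agonist response on first addition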;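 further: peak minus trough fluorescence over baseline after final BAM8-22 challenge near maximal dose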
MrgX1 ant reconf – reconfirmed antagonist of human MrgX1 receptor signaling; shares compounds with MrgX1 antag; MrgX1-HEK293, BAM8-22 calcium flux, Fluo-4; stronger effect = lower value; remaining BAM8-22 calcium response % of control (stronger effect = lower value), % at 10 µM; 2,300 tested, 19% active;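 active means remaining agonist calcium response no higher than 100% minus 3 SD of agonist-only control wells, with starting fluorescence near control levels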;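 further: agonist BAM8-22 given at a near maximal EC90 to ECmax level; peak minus minimum fluorescence divided by baseline after agonist addition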
HEK293 Ca flux – MrgX1 antagonist counter-screen hit in parental HEK293 cells; shares compounds with MrgX1 antag; Fluo-4 calcium fluorescence, FDSS; fluorescence ratio F(max-min)/F0 at 10 µM; 4,000 tested, 2% active;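 active means duplicate-averaged calcium fluorescence ratio at least three times the standard deviation of buffer wells, a nonspecific response in parental cells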
HEK293 Ca counter – MrgX1 allosteric activator counter-screen hit in parental HEK293 cells | 4,000 tested, 0.4% active | parental HEK293 calcium flux, Fluo-4 fluorescence ratio; stronger effect = higher value | fluorescence ratio F(max-min)/F0 at 10 µM | shares compounds with MrgX1 antag;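 active means calcium fluorescence ratio, averaged over duplicates, at least 3 SD of the buffer-well ratio, meaning a nonspecific response in receptor-free cells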;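 further: untransfected parental HEK293 lacking MrgX1 used as counterscreen for MrgX1 allosteric activators; fluorescence change taken during the second addition on a kinetic imager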
HEK293 Ca cntr2 – counter-screen for MrgX1 activators: effect in parental HEK293 cells | shares compounds with MrgX1 antag | Fluo-4 calcium fluorescence (FDSS); stronger effect = higher value | fluorescence ratio F(max-min)/F0 at 10 µM | 4,000 tested, 8.7% active;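 active means calcium fluorescence ratio at least three times the spread of buffer wells, meaning a non-specific response in parental cells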
Of the large screens only hits and unclear results are named; the others gave an inactive call (follow-up assays come after a bar, where shown).

CC(=O)Nc1nnc(CCS(=O)(=O)c2ccc(C)c(C)c2)s1	none
CCOC(=O)C1CN(S(=O)(=O)c2ccc(C)cc2)c2cc(S(=O)(=O)CC)ccc2O1 (centres undefined)	MrgX1 antag -4.8 | MrgX1 ant reconf inactive | HEK293 Ca flux inactive | HEK293 Ca counter inactive | HEK293 Ca cntr2 inactive
Cc1nonc1C1CCCN1C(=O)c1cc(COc2ccc(F)cc2Cl)on1 (centres undefined)	MrgX1 antag -8.8 | MrgX1 ant reconf inactive | HEK293 Ca flux inactive | HEK293 Ca counter inactive | HEK293 Ca cntr2 inactive
NCCCC[C@@H](C(=O)N1CCNCC1)n1cc(CN)nn1	MrgX1 antag -7.1 (no result: RGS4 pot, RGS4 block) | MrgX1 ant reconf inactive | HEK293 Ca flux inactive | HEK293 Ca counter inactive | HEK293 Ca cntr2 inactive
CC(C(=O)Nc1sc2c(c1C(=O)NCc1ccco1)CCCC2)N1C(=O)c2ccccc2C1=O (centres undefined)	none
COCCn1c(C)cc(C(=O)CSc2n[nH]c(N)n2)c1C	MrgX1 antag -4.8 | MrgX1 ant reconf inactive | HEK293 Ca flux inactive | HEK293 Ca counter inactive | HEK293 Ca cntr2 inactive
CC(C)(Oc1ccc(Cl)cc1)C(=O)OCC(=O)N1CCCC1	MrgX1 antag -13 | MrgX1 ant reconf inactive | HEK293 Ca flux inactive | HEK293 Ca counter inactive | HEK293 Ca cntr2 inactive
CSc1cccc(N2C(=O)C3CCCN3C2=S)c1 (centres undefined)	none
CS(=O)(=O)N1CCC2(CC1)OCCN2S(=O)(=O)c1ccccc1	MrgX1 antag -6.9 | MrgX1 ant reconf inactive | HEK293 Ca flux inactive | HEK293 Ca counter inactive | HEK293 Ca cntr2 inactive
O=C(NCc1ccccc1)C1COc2ccccc2O1 (centres undefined)	none
Cc1nn(C)c(Cl)c1CN1CCN(C2CCCC2)C(CCO)C1 (centres undefined)	MrgX1 antag -11 | MrgX1 ant reconf inactive | HEK293 Ca flux inactive | HEK293 Ca counter inactive | HEK293 Ca cntr2 inactive
COc1ccc(N(CC(C)C)S(=O)(=O)c2nnc(NC(=O)CC(C)C)s2)cc1	none
Cc1cc(C)cc(N2C(=O)C3CC=CCC3C2=O)c1 (centres undefined)	MrgX1 antag -5.2 | MrgX1 ant reconf inactive | HEK293 Ca flux inactive | HEK293 Ca counter inactive | HEK293 Ca cntr2 inactive
O=C(Nc1ccc(CN2CCOCC2)cc1)c1cc2ccccn2n1	MrgX1 antag -4.9 | MrgX1 ant reconf inactive | HEK293 Ca flux inactive | HEK293 Ca counter inactive | HEK293 Ca cntr2 inactive
COc1cc(NC(=S)NC(=O)c2ccc(C(C)(C)C)cc2)ccc1NC(=O)c1cccs1	MrgX1 antag -6.24 | MrgX1 ant reconf 80.5% | HEK293 Ca flux inactive | HEK293 Ca counter inactive | HEK293 Ca cntr2 inactive
O=S(=O)(c1ccc(N2CCC(c3ccc(Cl)cc3)=N2)cc1)N(CCO)CCO	none
O=C(CCS(=O)(=O)c1ccccc1)Nc1cccc(-c2nc3ccccc3s2)c1	MrgX1 antag -6.2 | MrgX1 ant reconf 84% | HEK293 Ca flux inactive | HEK293 Ca counter inactive | HEK293 Ca cntr2 inactive
C=C1c2ccccc2NC(=O)N1c1ccc(C)cc1	MrgX1 antag -8.7 | MrgX1 ant reconf inactive | HEK293 Ca flux inactive | HEK293 Ca counter inactive | HEK293 Ca cntr2 inactive
COCCCN1CCN(C2Cc3ccccc3Sc3ccc(Cl)cc32)CC1 (centres undefined)	none
Cc1cc(C(c2cc(C)c(N)c(C)c2)c2ccco2)cc(C)c1N	none
